Results reported in ChEMBL document CHEMBL1158491, “Inhibitors of the hepatitis C virus NS3 protease with basic amine functionality at the P3-amino acid N-terminus: discovery and optimization of a new series of P2-P4 macrocycles” (J Med Chem, 2009).

How the values were obtained:
[1] = system: Hepatitis C virus; experiment: Inhibition of HCV 1b NS3 protease by time-resolved fluorescence assay; parameters: species or system Hepatitis C virus subtype 1b
How it was run: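 Recombinant genotype 1b NS3 protease measured by time-resolved fluorescence assay; Ki determined.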

[2] = system: Hepatitis C virus; experiment: Antiviral activity against HCV 1b infected in human HuH7 cells by replicon assay in presence of 10% fetal bovine serum; format: functional, organism-based, Hepacivirus hominis; details: genotype 1b, Huh-7
How it was run: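 Subgenomic genotype 1b HCV RNA replicon in HUH-7 cells, modified Bartenschlager procedure, run with 10% fetal bovine serum. Read-out is cellular HCV RNA, confirmed in a separate assay using an anti-NS3 monoclonal antibody; EC50 derived.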

[3] = AUC (0 to 4 hrs) in Sprague-Dawley rat at 4 mg/kg, po; format: ADME, organism-based; parameters: time < 4 hr, dose 4 mg/kg, route oral; details: plasma
How it was run: (§1)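 Oral dosing in male Sprague-Dawley rats, PEG400 vehicle; plasma exposure as AUC 0–4 h; liver tissue concentration taken at the 4 h time point. Doses of 3–4 mg/kg were normalized to 5 mg/kg by linear adjustment.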

[4] = Drug level in Sprague-Dawley rat liver at 4 mg/kg, po after 4 hrs; format: ADME, organism-based; parameters: dose 4 mg/kg, route oral; details: read-out: Drug uptake; how it was run: as §1
[5] = system: Hepatitis C virus; experiment: Antiviral activity against HCV 1b infected in human HuH7 cells by replicon assay in presence of 50% normal human plasma; format: functional, organism-based, Hepacivirus hominis; details: genotype 1b, Huh-7, Plasma
How it was run: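 Genotype 1b subgenomic replicon in HUH-7 cells run under high-serum conditions (50% normal human serum). Read-out is cellular HCV RNA; EC50 reported.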

[6] = AUC (0 to 4 hrs) in Sprague-Dawley rat at 5 mg/kg, po; format: ADME, organism-based; parameters: time < 4 hr, dose 5 mg/kg, route oral; details: plasma; how it was run: as §1
[7] = Drug level in Sprague-Dawley rat liver at 5 mg/kg, po after 4 hrs; format: ADME, organism-based; parameters: dose 5 mg/kg, route oral; details: read-out: Drug uptake; how it was run: as §1
[8] = species: Homo sapiens; experiment: Fraction unbound in human plasma

SMILES	Ki [1] [nM]	EC50 [2] [nM]	AUC(0-t) at 4 h [3] [µM·h]	concentration at 4 h [4] [nM]	EC50 [5] [nM]	AUC(0-t) at 4 h [6] [µM·h]	concentration at 4 h [7] [nM]	fraction unbound [8]
C=C[C@@H]1C[C@]1(NC(=O)[C@@H]1C[C@@H]2CN1C(=O)[C@H](C(C)C)NC(=O)OCCC/C=C/c1cccc3c1CN(C3)C(=O)O2)C(=O)NS(=O)(=O)C1CC1	0.04	12						
C=C[C@@H]1C[C@]1(NC(=O)[C@@H]1C[C@@H]2CN1C(=O)[C@H](C1CCCC1)N[C@H](C)CCCCCCc1cccc3c1CN(C3)C(=O)O2)C(=O)NS(=O)(=O)C1CC1	0.1	0.7	< 0.1	< 100				
C=C[C@@H]1C[C@]1(NC(=O)[C@@H]1C[C@@H]2CN1C(=O)C(C(C)C)NCC(F)(F)CCCCCc1cccc3c1CN(C3)C(=O)O2)C(=O)NS(=O)(=O)C1CC1 (single isomer, unassigned)	0.35	14			100			
C=C[C@@H]1C[C@]1(NC(=O)[C@@H]1C[C@@H]2CN1C(=O)[C@H](C1CCCCC1)N(C)[C@H](C)CCCCCCc1cccc3c1CN(C3)C(=O)O2)C(=O)NS(=O)(=O)C1CC1	0.35	3	< 0.1	560		< 0.1	560	
C=C[C@@H]1C[C@]1(NC(=O)[C@@H]1C[C@@H]2CN1C(=O)[C@H](C1CCCCC1)N[C@H](C)CCCCCCc1cccc3c1CN(C3)C(=O)O2)C(=O)NS(=O)(=O)C1CC1	0.06	2				< 0.1		
C=C[C@@H]1C[C@]1(NC(=O)[C@@H]1C[C@@H]2CN1C(=O)C(C(C)C)NC(C(F)(F)F)CCCCCCc1cccc3c1CN(C3)C(=O)O2)C(=O)NS(=O)(=O)C1CC1 (single isomer, unassigned)	1.1	18			320			0.019
C=C[C@@H]1C[C@]1(NC(=O)[C@@H]1C[C@@H]2CN1C(=O)[C@H](C1CCCC1)N[C@H](C)CCCC/C=C/c1cccc3c1CN(C3)C(=O)O2)C(=O)NS(=O)(=O)C1CC1	0.29	0.5				< 0.1	260	
C=C[C@@H]1C[C@]1(NC(=O)[C@@H]1C[C@@H]2CN1C(=O)[C@H](C(C)C)N[C@@H](C(F)(F)F)CCCCCCc1cccc3c1CN(C3)C(=O)O2)C(=O)NS(=O)(=O)C1CC1	5.7	470						
